# Source: PubChem (Sanford-Burnham Center for Chemical Genomics)
# Rows were chosen to be rich in hits. Some 2.3% of all compounds tested hit in one or more screens of this group.
# MPTP inh = inhibitors of mitochondrial permeability transition pore; isolated mouse mitochondria, Ca2+ swelling absorbance, 30 min; inhibition, % at 10 µM; 360,000 tested, 1.4% active; AID 602449;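 active means inhibition of 50% or more, scaled per plate between neutral and stimulator controls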;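 further: 0% = DMSO wells given calcium and 100% = 1 mM EGTA wells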
# SKN-1 block = blocks SKN-1 activity in C. elegans; C. elegans VP596 Pgst-4::GFP/RFP ratio, acrylamide-induced, 24 h; inhibition, % at 21.8 µM; 360,000 tested, 0.49% active; AID 624304;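 active means interference check ratio from 0.5 to 1.5 plus GFP to RFP signal ratio inhibition reaching or exceeding a fixed threshold, cut at about 30% in these data, passing the limit was not always enough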
# MT1-MMP act inh = blocks activation of human MT1-MMP | P50281 | HT1080 RFP-PRO-GFP cells, GFP/RFP ratio fluorescence, overnight; percent of plate control window, DMSO zero | GFP/RFP ratio change, % at 20 µM | 360,000 tested, 0.061% active | AID 651647;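 active means GFP/RFP ratio change of at least 30% with cell ATP level not reduced by more than half and red fluorescence within 50% of control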
#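 Assay system: HT1080 RFP-PRO-GFP cells. Benchmarks: DMSO vehicle wells and RFP-L50D-GFP reporter cell wells. Times: overnight cell settling, then overnight compound exposure, 37 °C, 5% CO2. Compound: 20 µM single dose, 1% DMSO. Read-out basis: GFP/RFP fluorescence ratio.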
# ATG4B inh = inhibitors of human ATG4B cysteine protease; 340,000 tested, 0.51% active; inhibition, % at 8.33 µM; AID 504462; ATG4B cleavage of LC3-PLA2, NBD-HPC fluorescence, 1 h; Q9Y4P1; in the data active means inhibition above about 40%
# Target sequence (Q9Y4P1 whole entry, looked up): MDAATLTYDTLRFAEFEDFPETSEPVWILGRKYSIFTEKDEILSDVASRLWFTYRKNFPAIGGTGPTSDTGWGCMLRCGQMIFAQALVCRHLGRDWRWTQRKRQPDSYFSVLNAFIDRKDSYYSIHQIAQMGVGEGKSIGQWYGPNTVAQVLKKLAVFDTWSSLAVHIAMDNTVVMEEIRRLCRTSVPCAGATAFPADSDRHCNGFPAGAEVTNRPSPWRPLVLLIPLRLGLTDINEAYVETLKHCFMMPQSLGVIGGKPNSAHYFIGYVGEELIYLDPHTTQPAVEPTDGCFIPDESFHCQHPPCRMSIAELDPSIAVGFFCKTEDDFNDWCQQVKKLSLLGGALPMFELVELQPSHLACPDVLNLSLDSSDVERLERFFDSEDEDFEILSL
# MPTP counter = Rhodamine 123 counter-screen of mitochondrial pore hits. AID 624504. 5,000 tested, 78% active. inhibition, % at 10 µM. shares compounds with MPTP inh. isolated mitochondria, membrane potential, Rhodamine 123 fluorescence; in the data active means inhibition above about 22%;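 further: 0% = DMSO vehicle and 100% = positive control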
# MPTP swell DR = dose response confirmation of mitochondrial permeability transition pore inhibitors; shares compounds with MPTP inh; isolated mitochondria swelling, absorbance; IC50, µM; 780 tested, 58% active; AID 651561; in the data active means IC50 below about 20 µM
# MPTP cs DR = MPTP inhibitor counter-screen activity, dose response. IC50, µM. shares compounds with MPTP inh. isolated mitochondria counterscreen, fluorescence read-out. 780 tested, 49% active. AID 651564; in the data active means IC50 below about 80 µM
# Numbers without * were called inactive; i = inactive; . = no result shown; ! = not confirmed by another sample.
SMILES,MPTP inh,SKN-1 block,MT1-MMP act inh,ATG4B inh,MPTP counter,others
CCOC(=O)c1ccc(NC(=S)NCc2ccco2)cc1,65.0*,5.5,2.9,0.4,72.2*,
CC(=O)N(C)c1ccc(NC(=O)C(Sc2ccccc2)c2ccccc2)cc1 (stereo unspecified),-0.8,0.5,4.9,-7.0,.,
O=C(NNS(=O)(=O)c1ccc(F)cc1F)C1Cc2c(ccc3ccccc23)O1 (stereo unspecified),73.0*,20.5,6.9,7.0,51.9*,
CNc1nc(SCC(=O)Nc2ccc(Cl)c(Cl)c2)nc(N2CCOCC2)n1,0.7,13.7,1.0,-4.7,.,
COc1ccc(N2CCN(C(=O)Nc3cccc(C(F)(F)F)c3)CC2)cc1,-0.4,-1.0,-0.6,-13.7,.,
O=C(CSCc1ccc(Cl)cc1)Nc1ccc(S(=O)(=O)N2CCCCCC2)cc1,53.4*,-5.1,-6.6,-3.0,80.0*,
COc1ccccc1CNc1nc(NCc2ccccc2F)c2sccc2n1,101.2*,1.7,-0.6,.,103.9*,
CC(C)C(=O)NCCn1ccc2ccccc21,-1.2,0.8,-2.8,5.2,.,
Cc1cc(NC(=O)c2ccoc2C)no1,-0.6,16.0,-2.7,11.0,.,
CC(C)c1cc(C(F)(F)F)n2nc(C(=O)Nc3ccc(-n4cnnn4)cc3)cc2n1,1.5,-0.4,1.5,-3.2,.,
Cc1cnc(CNC(=O)c2csc([C@@H]3C[C@H](O)[C@@H](CO)O3)n2)cn1,-1.1,22.3,4.9,.,.,
NC(=NCc1ccccc1)NN=Cc1ccnc2ccccc12,3.2,0.1,3.8,.,.,
N#Cc1ccc(NC(=O)COC(=O)CCNS(=O)(=O)c2ccccc2)cc1,-2.3,13.8,-0.9,-1.5,.,
CCONc1ncnc2nonc12,-1.2,-6.9,-3.0,0.2,.,
CCOc1ccc(S(=O)(=O)NC(Cc2c[nH]c3ccccc23)C(=O)O)cc1 (stereo unspecified),0.8,20.9,-3.4,0.0,.,
CCCCN(CCCC)CC(O)CN(c1cc([N+](=O)[O-])ccc1OC)S(=O)(=O)c1ccccc1 (stereo unspecified),76.1*,5.8,-4.6,-4.2,-8.4,MPTP swell DR=>100;MPTP cs DR=57.3*
Cc1ccccc1OCCCCn1cnc2ccccc21,92.6*,5.0,-2.9,-5.6,88.7*,
COc1ccc(C(CNC(=O)c2oc3cc(C)c(Cl)cc3c2C)N2CCCCC2)cc1 (stereo unspecified),71.3*,-6.2,1.3,-8.1,-8.1,MPTP swell DR=i;MPTP cs DR=>80
O=C(N/N=C/c1cn(-c2ccccc2)nc1-c1cccs1)c1ccc(Cl)cc1,69.7*,2.7,-4.1,-10.4,65.0*,
CC(C)CC(=O)NC(=S)Nc1ccc(N2CCN(C(=O)c3cccs3)CC2)cc1,93.2*,7.8,-9.6,-5.8,63.7*,
CC(C)Cc1cc(C(=O)NCCCN2CCOCC2)no1,-1.1,-1.0,1.6,-0.3,.,
CCC(C)Sc1ccc(-c2nc3cc(C)ccn3c2NC2CCCCC2)cc1 (stereo unspecified),56.0*!,14.7,-67.5,16.6,100.6*,
O=C(C1CCOCC1)N1CCCC(N2CCN(c3ccc(F)cc3)CC2)C1 (stereo unspecified),-1.7,7.2,0.8,5.6,.,
CCN=c1scc(-c2ccccc2)n1/N=C/c1ccccn1,66.0*,44.2*,-1.0,4.9,46.2*,
CN(C(=O)c1ccc(NC(=O)Cc2cccc(NC(=O)C3CCCN(C(=O)CCc4ccccc4)C3)c2)cc1)C1CC1 (stereo unspecified),-0.1,-3.5,-0.6,-10.2,.,
SMILES,MPTP inh,SKN-1 block,MT1-MMP act inh,ATG4B inh,MPTP counter,others
COc1ccc(CC(=O)Nc2nnc(C(C)(C)C)s2)cc1OC,9.0,3.1,2.6,-9.5,.,
OC(CNCC1CCCO1)Cn1c2ccccc2c2ccccc21 (stereo unspecified),73.5*,7.0,1.3,-0.1,-8.6,MPTP swell DR=10.3*;MPTP cs DR=>80
COc1ccc(N2C(=O)C3[C@@H](C2=O)C2(Cl)C(Cl)=C(Cl)C3(Cl)C2(OC)OC)cc1 (stereo partly specified),0.8,2.5,-0.4,-8.8,.,
COc1cccc(NC(=O)Nc2cc(C)ccc2OC)c1,15.4,14.2,-2.6,6.4,.,
COc1cc2c(Cc3ccccc3)cncc2cc1O,11.8,6.8,0.0,-12.8,.,
Cc1cc2c3ccccc3ncn2n1,-0.3,-15.1,-6.9,3.1,.,
COC(=O)/C(=C\Nc1cccc(Cl)c1C)c1ncc(C(F)(F)F)cc1Cl,75.0*,0.2,-1.6,-11.3,8.4,MPTP swell DR=19.4*;MPTP cs DR=>80
CC(C)c1ccc(CNc2c([N+](=O)[O-])c(=O)oc3ccccc23)cc1,87.1*,-1.3,2.1,-3.7,94.5*,
Cc1cccc(OCC(=O)Nc2nc3ccc([N+](=O)[O-])cc3s2)c1,66.7*,4.6,1.6,-8.5,87.4*,
CC1=C(SCc2ccccc2)C(=O)c2ccccc2C1=O,0.8,13.2,-30.2,-8.6,.,
Oc1ccccc1/C=N/NC(=S)NC1CC2C=CC1C2 (stereo unspecified),56.6*,-13.2,3.3,12.5,70.4*,
O=C(Nc1cccc(S(=O)(=O)N2CCOCC2)c1)C1=NN(c2ccccc2)C(=O)CC1,-0.6,6.5,5.6,-3.9,.,
CC(C)(C)NC(=O)C(C1CC1)n1c(=O)c(-c2ccccc2)nc2ccccc21 (stereo unspecified),1.2,1.6,-7.1,.,.,
Cc1cccc(NC(=O)NC(C)CCc2ccccc2)c1 (stereo unspecified),63.6*,14.6,-0.4,-1.5,73.2*,
Fc1ccc(Cn2cnc3ccccc32)cc1,2.0,16.6,0.9,-13.4,.,
CCC(CO)NCc1ccc(OCC(=O)Nc2cccc(C(F)(F)F)c2)c(OC)c1 (stereo unspecified),58.3*,15.3,7.2,-0.3,-14.1,MPTP swell DR=17.2*;MPTP cs DR=>80
COC(=O)C1=C(C)N(Cc2ccccc2)C(=NCC(C)C)N[C@H]1c1cccc(C(F)(F)F)c1,86.0*,-2.3,-0.2,-6.2,-1.6,
CCOc1ccccc1NC(=O)Nc1ccc(Cl)cc1,90.2*,5.7,5.6,13.7,89.6*,
CCc1noc(C)c1C(=O)OCC(=O)c1ccccc1OC,0.7,6.4,5.2,4.2,.,
Brc1ccc2ncnc(NCc3ccccc3)c2c1,59.4*,23.2,-9.3,-0.4,87.9*,
O=C(NCCCl)Nc1ccc(Cl)c([N+](=O)[O-])c1,81.1*,12.8,4.9,6.8,92.8*,
